Laboratory results reported in publication PMC7610841 (Nature, 2020).
“Also recorded” adds a separate entry of the source.

Experiments:
senseless [1] = assay: Effect of overexpression on high target gene senseless in wing discs; type: in vivo, Drosophila; details: driven with ptc-Gal4 in wing discs
In short: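 Wing discs from crosses at 25°C, with V5-tagged human glypican UAS-attB transgenes driven by ptc-Gal4 (senseless) or en-Gal4 (Distal-less). Discs immunostained with Alexa-conjugated secondaries, DAPI-mounted and imaged by confocal microscopy. Distal-less signal quantified in boxed regions and plotted separately for anterior and posterior compartments. Three independent repeats.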

GFP-Wingless [2] = assay: In vivo trapping of GFP-Wingless at the surface of wing imaginal disc cells; design: species or system Drosophila; details: overexpressed with ptc-Gal4 in wing imaginal discs
In short: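 GFP-Wingless knock-in wing discs with V5-tagged human GPC4, GPC6, GPC3 or GPC5 driven by ptc-Gal4, crossed at 25°C. Surface capture of GFP-Wingless imaged by confocal microscopy after immunostaining with Alexa-conjugated secondaries and DAPI mounting. Three independent repeats.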

GFP-Wingless [3] = details: culture medium, literature; ref [6],[22]; cited from earlier work
[4] = Lipid binding of furin-site mutant vs wild-type Dlp^core; details: furin sites destroyed: K398Q, K399A, R402Q, R438Q, R441A
senseless [5] = details: overexpressed; ref [13],[14]; cited from earlier work
Distal-less = details: overexpressed; ref [13],[14]; cited from earlier work
GFP-Wingless[S239A] = assay: In vivo trapping of GFP-Wingless[S239A] at the surface of imaginal disc cells; design: species or system Drosophila; details: glypican overexpressed with ptc-Gal4 in imaginal discs
GFP-Wingless [6] = assay: Solubilisation of GFP-Wingless in serum-free S2 cell medium; type: cell-based, Drosophila; details: conditioned medium from S2 cells expressing Dlp^ΔGPI-V5 added to S2 cells expressing GFP-Wingless, 12hrs, concentrated 20-fold, Western blot
Wingless = details: ref [13],[14]; cited from earlier work
GFP-Wingless [7] = assay: Colocalisation with morphotrap-enriched GFP-Wingless in wing discs; type: in vivo, Drosophila; details: n=4 (Dlp^ΔGPI-V5), n=13 (ApoL), n=10 (Hrs)
In short: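 For ApoL and Hrs, morphotrap is driven by dpp-Gal4 and the endogenous proteins are immunostained. For Dlp ΔGPI-V5, morphotrap is driven by dpp-LexA and Dlp by wg-Gal4, limited to 24 h with Gal80ts (18°C rearing, 29°C shift). Confocal imaging; colocalisation scored where domains intersect; SD; three repeats.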

B1: GPC6: human glypican of Dlp family; secreted ΔGPI form (amino acids 1-529) in solubilisation assays (protein)
chain: DVKARSCGEVRQAYGAKGFSLADIPYQEIAGEHLRICPQEYTCCTTEMEDKLSQQSKLEFENLVEETSHFVRTTFVSRHKKFDEFFRELLENAEKSLNDMFVRTYGMLYMQNSEVFQDLFTELKRYYTGGNVNLEEMLNDFWARLLERMFQLINPQYHFSEDYLECVSKYTDQLKPFGDVPRKLKIQVTRAFIAARTFVQGLTVGREVANRVSKVSPTPGCIRALMKMLYCPYCRGLPTVRPCNNYCLNVMKGCLANQADLDTEWNLFIDAMLLVAERLEGPFNIESVMDPIDVKISEAIMNMQENSMQVSAKVFQGCGQPKPAPALRSARSAPENFNTRFRPYNPEERPTTAAGTSLDRLVTDIKEKLKLSKKVWSALPYTICKDESVTAGTSNEEECWNGHSKARYLPEIMNDGLTNQINNPEVDVDITRPDTFIRQQIMALRVMTNKLKNAYNGNDVNFQDTSDESSGSGSGSGCMDDVCPTEFEFVTTEAPAVDPDRREVDS
modifications: left off: V5, internal (immediately after the signal peptide), state not stated
In the case of B1, the “effect on high target gene senseless” value (senseless [1]) is reported as “inhibit the high target gene senseless” and the “trapping of GFP-Wingless at the cell surface” value (GFP-Wingless [2]; listed as hGPC6) is reported as “trapped Wingless”.

B2: Afamin: lipid-binding protein (protein, UniProt P43652 22-599, looked up)
Afamin: LPTQPRDIENFNSTQKFIEDNIEYITIIAFAQYVQEATFEEMEKLVKDMVEYKDRCMADKTLPECSKLPNNVLQEKICAMEGLPQKHNFSHCCSKVDAQRRLCFFYNKKSDVGFLPPFPTLDPEEKCQAYESNRESLLNHFLYEVARRNPFVFAPTLLTVAVHFEEVAKSCCEEQNKVNCLQTRAIPVTQYLKAFSSYQKHVCGALLKFGTKVVHFIYIAILSQKFPKIEFKELISLVEDVSSNYDGCCEGDVVQCIRDTSKVMNHICSKQDSISSKIKECCEKKIPERGQCIINSNKDDRPKDLSLREGKFTDSENVCQERDADPDTFFAKFTFEYSRRHPDLSIPELLRIVQIYKDLLRNCCNTENPPGCYRYAEDKFNETTEKSLKMVQQECKHFQNLGKDGLKYHYLIRLTKIAPQLSTEELVSLGEKMVTAFTTCCTLSEEFACVDNLADLVFGELCGVNENRTINPAVDHCCKTNFAFRRPCFESLKADKTYVPPPFSQDLFTFHADMCQSQNEELQRKTDRFLVNLVKLKHELTDEELQSLFTNFANVVDKCCKAESPEVCFNEESPKIGN
In the case of B2, the “release of soluble Wnt on addition of lipid-binding protein” value (GFP-Wingless [3]) is given as “enables the release of soluble Wnt”.

B3: furin mutant form: Dlp^core form where both furin sites were destroyed (protein)
chain: DQFSPNCSAVTHIFQARGIDAIEIPQKPSNERVLRYCESPSVGTCCTYNMETRMAMQSRQQLEGHTKDQISRMSGILGSKATKFKDIFTALLKESRTQFNSMFIRTYGVIYERNSYVFSDLFKELETYFANGRVDLLEVMDKFFNTLYQKMFTVLNTQYTFDENYMRCVSEHMKELKPFGDVPDKLSVQIKRSFVATRTYGQALTTASEVAKKVLNVRLNADCTGALTKMQHCGACKGYTEKPCTNYCVNVIKGCLHYQHEFDSEWENFAMAMDKVAERLLGSFNIVMVVEPLNIKISEAIMNFQDSGQDITNRVFQGCGRPKLQAMKQSISPKLQGVQILNARSPVEADTLDIDETLDEAIVLQERAAAEPGSQETSAQQSQEQGVGKSGNGGGGGGGNNRRQQQRRKQQQQRRKQQNNRDDNDDDDNESGGGREPILDRIVRDIRQRVKDYKKFWSNLPHSVCSNEDIASSSDVDGMCWNGHTIDRYMHSITTEHGSNPEFTGNPASTKQTAQMASQLSHLKNAIVHLRNAYNGQDVEWSEQ
modifications: left off: Twin-Strep, C-terminal, cleaved
For B3, the “lipid binding behaviour vs wild-type form” value [4] was “No difference in lipid binding behaviour”.

B4: Dlp: Drosophila glypican Dally-like protein (protein)
chain: PQVAALAAPNPAGGVAGSSIIDQFSPNCSAVTHIFQARGIDAIEIPQKPSNERVLRYCESPSVGTCCTYNMETRMAMQSRQQLEGHTKDQISRMSGILGSKATKFKDIFTALLKESRTQFNSMFIRTYGVIYERNSYVFSDLFKELETYFANGRVDLLEVMDKFFNTLYQKMFTVLNTQYTFDENYMRCVSEHMKELKPFGDVPDKLSVQIKRSFVATRTYGQALTTASEVAKKVLNVRLNADCTGALTKMQHCGACKGYTEKPCTNYCVNVIKGCLHYQHEFDSEWENFAMAMDKVAERLLGSFNIVMVVEPLNIKISEAIMNFQDSGQDITNRVFQGCGRPKLKKMKRSISPKLQGVQILNARSPVEADTLDIDETLDEAIVLRERRAAEPGSQETSAQQSQEQGVGKSGNGGGGGGGNNRRQQQRRKQQQQRRKQQNNRDDNDDDDNESGGGREPILDRIVRDIRQRVKDYKKFWSNLPHSVCSNEDIASSSDVDGMCWNGHTIDRYMHSITTEHGSNPEFTGNPASTKQTAQMASQLSHLKNAIVHLRNAYNGQDVEWSEQEELPYAGSGAGSGSGSEDDEDDDEGSGLGPFEPSHKPDVERPSVDADNDDDEDAGGRGHMPTHTSRPTSGVDDKNPLIHTTHFDQDHNDLDEDHRQLDEDEDTDAG
modifications: left off: HA, end not stated, kept
In the case of B4, the “biphasic activity in wing imaginal discs: senseless” value (senseless [5]) is listed as “inhibiting the high target gene senseless”, the “biphasic activity in wing imaginal discs: distal-less” value (Distal-less) is listed as “extending the range of the low target gene distal-less” and the “trapping of GFP-Wingless at the cell surface” value (GFP-Wingless [2]) is listed as “duly trapped endogenous-level GFP-Wingless; also recorded: captures GFP-Wingless”. For the same molecule, the “trapping of GFP-Wingless[S239A] (unlipidated)” value (GFP-Wingless[S239A]) was “did not detectably trap; also recorded: not GFP-Wingless[S239A]”.

B5: Dlp^ΔGPI: secreted form of Dlp lacking its membrane anchor, amino acids 53-723 (protein)
chain: B4 chain
modifications: left off: V5, C-terminal, kept
For B5, the “solubilisation of GFP-Wingless, added conditioned medium” value (GFP-Wingless [6]) is listed as “A similar effect was seen”, the “solubilisation of GFP-Wingless, added conditioned medium” value (GFP-Wingless [6]; listed as Dlp^ΔGPI-V5) is listed as “stabilises GFP-Wingless in solution” and the “binding to Wingless” value (Wingless) is listed as “known to bind Wingless”. The “colocalisation with morphotrap-enriched GFP-Wingless” value (GFP-Wingless [7]) was “colocalizes”.
